Assay results published in ChEMBL document CHEMBL1133340, “Design, synthesis, and structure-activity relationship studies of ATP analogues as DNA gyrase inhibitors” (2000).
≈ marks a conversion by molar mass, not a printed value. Values belong to the compound of their own block, whether it stands above or below them.

Columns and labels:
[1] = tested on: Enterococcus faecium; experiment: Compound was tested in vitro for antibacterial activity against Enterococcus faecium vanA E23-8; assay type: functional
In short: (§1)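 MIC by 2-fold agar dilution on Mueller-Hinton agar, inoculum 10⁴ CFU per spot.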

[2] = tested on: Staphylococcus epidermidis; experiment: Compound was tested in vitro for antibacterial activity against Staphylococcus epidermidis ATCC 14990; assay type: functional; in short: as §1
[3] = tested on: Staphylococcus aureus; experiment: Compound was tested in vitro for antibacterial activity against Staphylococcus aureus ATCC 25923; assay type: functional; in short: as §1
[4] = tested on: Staphylococcus aureus; experiment: Compound was tested in vitro for antibacterial activity against Staphylococcus aureus Coum-R; assay type: functional; in short: as §1
[5] = tested on: Staphylococcus aureus; experiment: Compound was tested in vitro for antibacterial activity against Staphylococcus aureus H19982; assay type: functional; in short: as §1
[6] = tested on: Staphylococcus aureus; experiment: Compound was tested in vitro for antibacterial activity against Staphylococcus aureus NovoR; assay type: functional; in short: as §1
[7] = tested on: Staphylococcus aureus; experiment: Compound was tested in vitro for antibacterial activity against Staphylococcus aureus Smith; assay type: functional; in short: as §1
[8] = tested on: Staphylococcus aureus; experiment: Compound was tested in vitro for antibacterial activity against Staphylococcus aureus Smith QR-54; assay type: functional; in short: as §1
[9] = tested on: Streptococcus pyogenes; experiment: Compound was tested in vitro for antibacterial activity against Streptococcus pyogenes beta15; assay type: functional; in short: as §1
[10] = target: T1, DNA gyrase (Escherichia coli) (UniProt P0AES6+P0AES4); experiment: Maximum non-effective concentration against in vitro Escherichia coli DNA gyrase supercoiling activity was determined by coupled spectrophotometric ATPase assay; assay type: protein-complex assay
In short: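 E. coli DNA gyrase ATPase activity measured in a coupled spectrophotometric system with pyruvate kinase and lactate dehydrogenase, following NADH disappearance as ATP is consumed; supercoiling assay used for validation. Value reported as maximum non-effective concentration (MNEC), the highest inhibitor concentration showing no gyrase inhibition.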

[11] = target: T1, DNA gyrase (Escherichia coli)

SMILES: CO[C@@H]1[C@@H](OC(N)=O)[C@@H](O)[C@H](Oc2ccc3c(O)c(NC(=O)c4ccc(O)c(CC=C(C)C)c4)c(=O)oc3c2C)OC1(C)C [NOVOBIOCIN]
MIC [1]: 8 µg/mL (≈ 13.1 µM) | MIC [2]: 0.12 µg/mL (≈ 0.196 µM) | MIC [3]: 0.25 µg/mL (≈ 0.408 µM) | MIC [4]: 16 µg/mL (≈ 26.1 µM) | MIC [5]: 0.25 µg/mL (≈ 0.408 µM) | MIC [6]: 8 µg/mL (≈ 13.1 µM) | MIC [7]: 0.25 µg/mL (≈ 0.408 µM) | MIC [8]: 8 µg/mL (≈ 13.1 µM) | MIC [9]: 2 µg/mL (≈ 3.26 µM)

SMILES: CCc1nn(-c2cc(Cl)cc(Cl)c2)c2nc(Oc3ccc4c(C)cc(=O)oc4c3)nc(N)c12
MNEC [10]: > 125 µg/mL

SMILES: CCOC(=O)c1cccc(Oc2nc(N)c3c(C)nn(-c4cc(Cl)cc(Cl)c4)c3n2)c1
MNEC [10]: 63 µg/mL

SMILES: CCc1nn(-c2cc(Cl)cc(Cl)c2)c2nc(Sc3cccc(C(=O)O)c3)nc(N)c12
MIC [1]: > 32 µg/mL | MIC [2]: 0.5 µg/mL (≈ 1.09 µM) | MIC [3]: 16 µg/mL (≈ 34.8 µM) | MIC [4]: 32 µg/mL (≈ 69.5 µM) | MIC [5]: 4 µg/mL (≈ 8.69 µM) | MIC [6]: 32 µg/mL (≈ 69.5 µM) | MIC [7]: 16 µg/mL (≈ 34.8 µM) | MIC [8]: 2 µg/mL (≈ 4.34 µM) | MNEC [11]: 0.25 µg/mL

SMILES: CCc1nn(-c2cc(Cl)cc(Cl)c2)c2nc(Oc3ccc4c(O)cc(=O)oc4c3)nc(N)c12
MNEC [11]: 0.06 µg/mL

SMILES: CCc1nn(-c2cc(Cl)cc(Cl)c2)c2nc(Oc3ccc4c(O)c(NC(C)=O)c(=O)oc4c3)nc(N)c12
MIC [1]: > 32 µg/mL | MIC [2]: 4 µg/mL (≈ 7.39 µM) | MIC [3]: 16 µg/mL (≈ 29.6 µM) | MIC [4]: 16 µg/mL (≈ 29.6 µM) | MIC [5]: 4 µg/mL (≈ 7.39 µM) | MIC [6]: 16 µg/mL (≈ 29.6 µM) | MIC [7]: 8 µg/mL (≈ 14.8 µM) | MIC [8]: 8 µg/mL (≈ 14.8 µM) | MIC [9]: 1 µg/mL (≈ 1.85 µM) | MNEC [11]: 0.5 µg/mL

SMILES: Cc1nn(-c2cc(Cl)cc(Cl)c2)c2nc(Oc3ccc4c(O)cc(=O)oc4c3)nc(N)c12
MNEC [11]: 0.25 µg/mL

SMILES: Cc1ccc(Oc2nc(N)c3cnn(-c4cc(Cl)cc(Cl)c4)c3n2)cn1
MNEC [11]: > 125 µg/mL

SMILES: CCOC(=O)c1c(O)oc2cc(Oc3nc(N)c4c(CC)nn(-c5cc(Cl)cc(Cl)c5)c4n3)ccc2c1=O
MNEC [11]: 2 µg/mL

SMILES: Nc1nc(Sc2cccc(C(=O)O)c2)nc2c1cnn2-c1cc(Cl)cc(Cl)c1
MNEC [11]: 1 µg/mL

SMILES: COc1ccc(-c2cnn3c(N)nc(Oc4ccc5c(O)cc(=O)oc5c4)nc23)cc1OC
MNEC [11]: 0.1 µg/mL

SMILES: Nc1nc(Oc2ccc3c(O)cc(=O)oc3c2)nc2c1cnn2-c1cc(Cl)cc(Cl)c1
MNEC [11]: 0.5 µg/mL

SMILES: CCOC(=O)c1cccc(Oc2nc(N)c3cnn(-c4cc(Cl)cc(Cl)c4)c3n2)c1
MNEC [10]: 125 µg/mL

SMILES: CCCCNC(=O)Nc1c(O)oc2cc(Oc3nc(N)c4c(CC)nn(-c5cc(Cl)cc(Cl)c5)c4n3)ccc2c1=O
MIC [1]: 16 µg/mL (≈ 26.7 µM) | MIC [2]: 4 µg/mL (≈ 6.68 µM) | MIC [3]: 4 µg/mL (≈ 6.68 µM) | MIC [4]: 8 µg/mL (≈ 13.4 µM) | MIC [5]: 4 µg/mL (≈ 6.68 µM) | MIC [6]: 8 µg/mL (≈ 13.4 µM) | MIC [7]: 8 µg/mL (≈ 13.4 µM) | MIC [8]: 2 µg/mL (≈ 3.34 µM) | MIC [9]: 2 µg/mL (≈ 3.34 µM) | MNEC [11]: 0.5 µg/mL

SMILES: CCc1nn(-c2cc(Cl)cc(Cl)c2)c2nc(Oc3ccc4c(O)c(C(C)=O)c(=O)oc4c3)nc(N)c12
MNEC [11]: 2 µg/mL

SMILES: CCc1nn(-c2cc(Cl)cc(Cl)c2)c2nc(Oc3ccc4c(O)cc(=O)oc4c3)nc(NC3CC3)c12
MNEC [11]: 4 µg/mL

SMILES: CCc1nn(-c2cc(Cl)cc(Cl)c2)c2nc(Oc3ccc(C)nc3)nc(N)c12
MNEC [10]: < 16 µg/mL | MNEC [11]: > 16 µg/mL

SMILES: CCc1nn(-c2cc(Cl)cc(Cl)c2)c2nc(Oc3ccc4c(N(C)C)cc(=O)oc4c3)nc(N)c12
MNEC [10]: 125 µg/mL

SMILES: CCc1nn(-c2cccc(F)c2)c2nc(Sc3cccc(C(=O)O)c3)nc(N)c12
MNEC [11]: 8 µg/mL

The next lines start with the values.

MNEC [11]: 1 µg/mL
SMILES: CCc1nn(-c2cccc(F)c2)c2nc(Oc3ccc4c(O)cc(=O)oc4c3)nc(N)c12

MNEC [11]: 8 µg/mL
SMILES: CCNc1nc(Sc2cccc(C(=O)O)c2)nc2c1c(CC)nn2-c1cc(Cl)cc(Cl)c1

MNEC [11]: 1 µg/mL
SMILES: Cc1nn(-c2cc(Cl)cc(Cl)c2)c2nc(Sc3cccc(C(=O)O)c3)nc(N)c12

MNEC [10]: < 16 µg/mL | MNEC [11]: > 63 µg/mL
SMILES: Cc1ccc(Oc2nc(N)n3ncc(-c4ccc(Cl)c(Cl)c4)c3n2)cn1

MNEC [11]: 8 µg/mL
SMILES: CCc1nn(-c2cc(Cl)cc(Cl)c2)c2nc(Sc3cccc(C(=O)O)c3)nc(NC3CC3)c12

MIC [1]: 32 µg/mL (≈ 74 µM) | MIC [2]: 4 µg/mL (≈ 9.25 µM) | MIC [3]: > 32 µg/mL | MIC [4]: > 32 µg/mL | MIC [5]: > 32 µg/mL | MIC [6]: > 32 µg/mL | MIC [7]: > 32 µg/mL | MIC [8]: > 32 µg/mL | MIC [9]: 0.5 µg/mL (≈ 1.16 µM) | MNEC [11]: 1 µg/mL
SMILES: Nc1nc(Sc2cccc(C(=O)O)c2)nc2c(-c3ccc(Cl)c(Cl)c3)cnn12

MNEC [10]: 125 µg/mL
SMILES: Cc1ccc(Oc2nc(N)c3c(C)nn(-c4cc(Cl)cc(Cl)c4)c3n2)cn1

MNEC [10]: 125 µg/mL
SMILES: CCOC(=O)c1cccc(Oc2nc(N)c3c(CC)nn(-c4cc(Cl)cc(Cl)c4)c3n2)c1

MNEC [11]: 0.5 µg/mL
SMILES: Cc1nn2c(N)nc(Sc3cccc(C(=O)O)c3)nc2c1C#N

MNEC [11]: 8 µg/mL
SMILES: Cc1nn2c(N)nc(Oc3ccc4c(O)cc(=O)oc4c3)nc2c1C#N
